ChEMBL document CHEMBL4513216, “Probing the Open Global Health Chemical Diversity Library for Multistage-Active Starting Points for Next-Generation Antimalarials” (ACS Infect Dis, 2020)

Assay: Toxicity liver stage against HepG2, at 10uM
Format: cell-based
Parameters: test concentration 10 uM, cell line HepG2-A16-CD81EGFP
Details: human, HepG2-A16-CD81EGFP cells; read-out: INHIBITION
Outline: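 Uninfected HepG2-A16-CD81EGFP cells, 3 × 10^3 per well, 1536-well, plated on prespotted compound at 10 μM final, parasite-free screening media added to match infected plates; puromycin 10 μM positive, DMSO 0.5% negative; run in parallel with 48 h PbLuc assay at 37 °C, 5% CO2; viability by CellTiter-Glo luminescence, normalized to controls.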

Row | SMILES | cytotoxicity at 10 µM
1 | O=C1CCN(C(=O)C2(c3ccc(Br)cc3)CC2)CCN1 | 1.56%
2 | CN(C)c1cccc(CNCc2ccc(N3CCOCC3)cc2)c1 | 11.3%
3 | Cc1csc(CNC(=O)Nc2cc(C(F)(F)F)c[nH]c2=O)n1 | -13.7%
4 | O=C(CCNc1ccc(Br)cn1)NCc1ccncc1 | -0.222%
5 | CN1CCN(C[C@@H]2OC[C@H]3CN(Cc4cccc(F)c4)CC[C@H]32)CC1 | -10.3%
6 | CCN(CC)C(=O)CS(=O)(=O)c1cc(OC)c(OC)cc1C | -2.58%
7 | CCCC(=O)NC1CCCN(c2nc3ccccc3cc2CO)C1 (stereo unspecified) | -44.5%
8 | CO[C@@H]1CCN(Cc2cnn(C)c2)[C@@H]2CN(Cc3cccnc3)C[C@@H]21 | 8.47%
9 | CCCS(=O)(=O)NCC1OCCc2cn(CC3CCOCC3)nc21 (stereo unspecified) | -5.6%
10 | COCCN1CCN(S(=O)(=O)C2CC2)Cc2cccnc21 | 4.73%
11 | COC1CCN(C(=O)CC(C)(C)C)CC(=O)N(C)c2ccccc21 (stereo unspecified) | 2.44%
12 | CCOCC(=O)N1CCC(Oc2ccc(Cl)cn2)CC1 | 7.39%
13 | N#CCCN(CC1CCOC1)Cn1ccc(-c2ccccc2)n1 (stereo unspecified) | -3.8%
14 | c1cncc(OC[C@]23COC[C@H]2CN(C2CCC2)C3)c1 | 4.64%
15 | Clc1cccc(CNC2CCN(CCc3ccncc3)CC2)c1 | -5.62%
16 | CC(C)CC(=O)NCc1cccc(OCCN(C)C2CCOCC2)c1 | 11.5%
17 | CCn1cnnc1C1CCN(C(=O)c2cnc(C3CC3)s2)CC1 | -7.59%
18 | CCn1c(C)nnc1CN(C)C1CCN(Cc2ccon2)C1 (stereo unspecified) | 0.793%
19 | CCCNS(=O)(=O)c1cnccc1N1CCN(C(C)C)CC1 | -1.32%
20 | O=C(c1cccc2ncccc12)N1CCC(Nc2cccnn2)CC1 | -14.7%
21 | CCN(C)c1ncnc2c1CCN(C(=O)c1ccsc1)CC2 | -0.408%

Row | SMILES | cytotoxicity at 10 µM
22 | CN(C)C(=O)C1CCN(Cn2ccc(-c3ccc(F)cc3)n2)CC1 | 6.19%
23 | CC(C)C1CN(c2cccc(C#N)n2)CCCN1Cc1ccc(F)cc1 (stereo unspecified) | 10%
24 | CCOC(=O)c1sc2ccsc2c1CNC(=O)CCOC | -16.7%
25 | CC1(c2ccccc2)CCCN(Cc2cncn2C2CC2)C1 (stereo unspecified) | -1.06%
26 | CCCN1CCC(NC(=O)c2ccc(F)cc2I)CC1 | -11.8%
27 | O=S(=O)(C1CC1)N1C[C@H]2CCC[C@@]2(COc2ccccn2)C1 | -3.47%
28 | COCCCNC(=O)C1(NC(=O)c2ccc3[nH]ncc3c2)CCCC1 | -1.62%
29 | Cc1cc(C2CCCN2C(=O)NCc2cccnc2)on1 (stereo unspecified) | 0.458%
30 | Cc1cccc(-c2nc(CN(Cc3cccs3)CC3CCCO3)no2)c1 (stereo unspecified) | -3.01%
31 | Cc1ccc(C)c2c(=O)cc(CN3CC[C@@H](N)[C@H](O)C3)[nH]c12 | 8.24%
32 | CCc1nc2n(n1)CCCC2NC(=O)Nc1cc(OC)ccc1C (stereo unspecified) | 12.7%
33 | COc1cccc(CN(C)C(C)c2ccon2)c1OCCn1ccnc1 (stereo unspecified) | -5.17%
34 | O=C([C@@H]1COC[C@H]2CN(C3CCCCC3)C[C@H]21)N1CCOCC1 | -107%
35 | CN(C)Cc1cnc(C2CCN(C(=O)c3cccc(Cl)c3)C2)[nH]1 (stereo unspecified) | -3.36%
36 | CCCN(CCC)C(=O)Cn1c(SC)nc2ccsc2c1=O | 3.88%
37 | CCN(CC)CCCNC(=O)c1nn(CC)cc1Cl | 10.8%
38 | FC(F)Oc1ccc(CNCc2cc(Br)c3c(c2)OCO3)cc1 | 35.1%
39 | CCc1cc(=O)n(CC(=O)N2CCCC2)c(-c2ccc(F)cc2)n1 | 8.66%
40 | Cc1cc(CCC(=O)Nc2nncs2)nc(C2CCCN2)n1 (stereo unspecified) | -28%
41 | N#Cc1cccc(N2CCC3(CC2)Nc2ccccc2NC3=O)n1 | 5.57%
42 | CN(C)C(=O)CC1CC2(CCN(C(=O)N(C)C)CC2)Oc2ccccc21 (stereo unspecified) | -11.5%

Row | SMILES | cytotoxicity at 10 µM
43 | CN(Cc1cncnc1)[C@@H]1CN(C(=O)C2CC2)[C@@H]2CCCO[C@H]12 | -112%
44 | CN(Cc1cnn(C)c1)C(=O)NCC1CCS(=O)(=O)C1 (stereo unspecified) | 10.3%
45 | COc1ccc(CN2C[C@H]3CCC[C@@H](CN(C)C4CC4)[C@H]3C2)cn1 | 4.56%
46 | COc1ccc(CCCNCc2c(C)nn(C)c2N(C)C)cc1OC | -19.2%
47 | CCc1nc(C)cn1C(=O)Nc1ccc(F)cc1 | 11.1%
48 | O=C(O)c1ccccc1-c1cnc(Cn2c(=O)cc[nH]c2=O)s1 | 2.95%
49 | O=C1Nc2ccccc2C12CCCN(Cc1ccncc1)C2 (stereo unspecified) | 4.32%
50 | CSc1ccsc1C(=O)NS(=O)(=O)c1cnn(C)c1 | -5.35%
51 | COc1ccccc1CN1CCC(c2nccc(C)n2)C1 (stereo unspecified) | 3.44%
52 | Cc1cnn(Cc2cc(F)ccc2F)c1NC(=O)C1CCOCC1 | -0.303%
53 | CNC(=O)c1cccc(CCNc2ccc(C#N)cn2)c1 | -3.67%
54 | Cc1cnn(CC2CCCN2C(=O)Cn2nc(C)c(Cl)c2C)c1 (stereo unspecified) | -11.3%
55 | CCn1cc(C(=O)Nc2cc(C(=O)OC)ccc2C(=O)OC)cn1 | -1.2%
56 | Cc1cccc(CN2CCN3C(=O)NC[C@H]3C2)n1 | -3.3%
57 | Cc1nccn1[C@@H]1CC[C@@H](N(C)S(=O)(=O)c2ccccc2F)[C@H]1O | 1.17%
58 | Cc1nn(C)c(C)c1CN(C)S(=O)(=O)c1c(C)n[nH]c1C | -2.32%
59 | CNC(=O)c1cc(-c2ccccc2OC)[nH]n1 | -2.77%
60 | CC(=O)N1CCC(Cc2cnc(-c3c(C)nn(C)c3C)cn2)CC1 | -11.8%
61 | CSc1ccc(CNc2n[nH]c(C)n2)cc1 | -3.58%
62 | Cn1cc(Br)c(C(=O)NCCCn2cc(Cl)cn2)n1 | -1.49%
63 | CCOCC1CN(C(=O)c2ccco2)Cc2cnn(C)c21 (stereo unspecified) | 6.14%

Row | SMILES | cytotoxicity at 10 µM
64 | COc1ccc(F)cc1C[S+]([O-])CC(=O)NCC(C)C (stereo unspecified) | -5.95%
65 | CC(=O)NC1CCc2ccc(S(=O)(=O)NCc3ncccc3C)cc21 (stereo unspecified) | 10.4%
66 | CSCC(C)N(C)C(=O)c1nn(-c2ccc(F)cc2C)cc1O (stereo unspecified) | 0.618%
67 | COc1ccc(CN2CC[C@@H](O)[C@@H]2Cc2cnn(C)c2)cc1 | -68.3%
68 | COC(=O)C(c1ccccc1)N(C)C(=O)c1ccnc(C)n1 (stereo unspecified) | 1.4%
69 | O=C1O[C@@H]2CN(c3ccc(Cl)cn3)C[C@@H]2N1CCc1ccc(F)cc1 | -2.77%
70 | COCCN1CCN(CC(O)c2cc(OC)ccc2OC)CC1 (stereo unspecified) | 3%
71 | Cc1ccc(NC(=O)C2CSCN2C(=O)c2cnn(C)c2)c(C)c1 (stereo unspecified) | -3.97%
72 | O=C(N1CCOCC1)N1CCOC[C@H](Oc2ccc(C(F)(F)F)cc2)C1 | 1.27%
73 | O=C(NCCSc1ccccc1)[C@H]1CNC[C@@H](C(=O)N2CCOCC2)C1 | -3.03%
74 | CCc1nc(NC(=O)Cc2csc(-c3nnc[nH]3)n2)sc1C | -45.1%
75 | O=C(CC1CCN(CCN2CCCCC2)CC1)N1CCOCC1 | -3.91%
76 | Cc1ccc(S(=O)(=O)NC(=O)C2(c3ccc(F)cc3)CCC2)c(C)c1 | -1.09%
77 | CNC(=O)C(C)NC(=O)c1ccc(Oc2cccnc2)cc1 (stereo unspecified) | 6.32%
78 | O=C1CCC(C(=O)NCc2nn(-c3ccccc3)c3c2CCC3)CN1 (stereo unspecified) | -10.1%
79 | O=C(C1CC(=O)N(c2ccccc2Br)C1)N1CCC2(CC1)OCCO2 (stereo unspecified) | 11.3%
80 | CC(=O)Nc1ncc(S(=O)(=O)N2CCN(C3CCCCC3)CC2)s1 | -4.5%
81 | COC(=O)c1ccc(NC(=O)NC2CCc3[nH]ncc3C2)cc1 (stereo unspecified) | -11.2%
